According to ChEMBL document CHEMBL3120060, “Synthesis, in vitro anticancer evaluation and in silico studies of novel imidazo[2,1-b]thiazole derivatives bearing pyrazole moieties” (2014):

How the values were obtained:
Assay type in all cases: functional
SNB-19 = assay: Cytotoxicity against human SNB19 cells assessed as cell growth at 10 uM after 48 hrs by SRB assay; conditions: SNB-19, 48 h, read-out: Activity
Outline: (§1)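 NCI-60 single-dose screen. Cell lines grown in RPMI 1640 with 5% FBS and 2 mM L-glutamine, plated at 5000–40,000 cells/well according to doubling time, then preincubated 24 h at 37 °C in 5% CO2. Compounds dissolved in DMSO, tested at 10^-5 M for 48 h. Adherent cells fixed with cold TCA (10% final) and stained with 0.4% SRB in 1% acetic acid. Growth expressed as percent of untreated control.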

SF-539 = assay: Cytotoxicity against human SF539 cells assessed as cell growth at 10 uM after 48 hrs by SRB assay; conditions: SF-539, 48 h, read-out: Activity; outline: as §1
SF-268 = assay: Cytotoxicity against human SF268 cells assessed as cell growth at 10 uM after 48 hrs by SRB assay; conditions: SF-268, 48 h, read-out: Activity; outline: as §1
KM12 = assay: Cytotoxicity against human KM12 cells assessed as cell growth at 10 uM after 48 hrs by SRB assay; conditions: KM12, 48 h, read-out: Activity; outline: as §1
HT-29 = assay: Cytotoxicity against human HT-29 cells assessed as cell growth at 10 uM after 48 hrs by SRB assay; conditions: HT-29, 48 h, read-out: Activity; outline: as §1
HCT-15 = assay: Cytotoxicity against human HCT15 cells assessed as cell growth at 10 uM after 48 hrs by SRB assay; conditions: HCT-15, 48 h, read-out: Activity; outline: as §1
HCC 2998 = assay: Cytotoxicity against human HCC2998 cells assessed as cell growth at 10 uM after 48 hrs by SRB assay; conditions: HCC 2998, 48 h, read-out: Activity; outline: as §1
NCI-H522 = assay: Cytotoxicity against human NCI-H522 cells assessed as cell growth at 10 uM after 48 hrs by SRB assay; conditions: NCI-H522, 48 h, read-out: Activity; outline: as §1
NCI-H23 = assay: Cytotoxicity against human NCI-H23 cells assessed as cell growth at 10 uM after 48 hrs by SRB assay; conditions: NCI-H23, 48 h, read-out: Activity; outline: as §1
NCI-H226 = assay: Cytotoxicity against human NCI-H226 cells assessed as cell growth at 10 uM after 48 hrs by SRB assay; conditions: NCI-H226, 48 h, read-out: Activity; outline: as §1
HOP-92 = assay: Cytotoxicity against human HOP92 cells assessed as cell growth at 10 uM after 48 hrs by SRB assay; conditions: HOP-92, 48 h, read-out: Activity; outline: as §1
SR = assay: Cytotoxicity against human SR cells assessed as cell growth at 10 uM after 48 hrs by SRB assay; conditions: read-out: Activity
Outline: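 Leukemia line, NCI-60 single-dose screen at 10^-5 M. Cells are grown in RPMI 1640 with 5% FBS and 2 mM L-glutamine, plated by doubling time, and preincubated 24 h at 37 °C with 5% CO2. After 48 h drug exposure, settled cells are fixed with 80% TCA (final 16%) and stained with SRB. Percent growth is calculated against untreated control and time-zero plates.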

CCRF-CEM = assay: Cytotoxicity against human CCRF-CEM cells assessed as cell growth at 10 uM after 48 hrs by SRB assay; conditions: read-out: Activity; outline: as §1
T47D = assay: Cytotoxicity against human T47D cells assessed as cell growth at 10 uM after 48 hrs by SRB assay; conditions: read-out: Activity
Outline: (§2)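 NCI-60 single-dose screen at 10^-5 M. Adherent lines are grown in RPMI 1640 with 5% FBS and 2 mM L-glutamine, seeded at 5000–40,000 cells/well by doubling time, and preincubated 24 h at 37 °C in 5% CO2. Drug is added from DMSO stock diluted in medium, then 48 h. Cells are fixed in cold TCA (final 10%) for 60 min and stained with 0.4% SRB in 1% acetic acid. Growth is expressed as % of untreated control using time-zero plates.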

BT-549 = assay: Cytotoxicity against human BT549 cells assessed as cell growth at 10 uM after 48 hrs by SRB assay; conditions: BT-549, 48 h, read-out: Activity; outline: as §1
PC-3 = assay: Cytotoxicity against human PC3 cells assessed as cell growth at 10 uM after 48 hrs by SRB assay; conditions: PC-3, 48 h, read-out: Activity; outline: as §1
[1] = Cytotoxicity against human UO31 cells assessed as cell growth at 10 uM after 48 hrs by SRB assay; conditions: UO-31, 48 h, read-out: Activity; outline: as §2
TK-10 = assay: Cytotoxicity against human TK10 cells assessed as cell growth at 10 uM after 48 hrs by SRB assay; conditions: TK-10, 48 h, read-out: Activity; outline: as §2
ACHN = assay: Cytotoxicity against human ACHN cells assessed as cell growth at 10 uM after 48 hrs by SRB assay; conditions: read-out: Activity; outline: as §1
A498 = assay: Cytotoxicity against human A498 cells assessed as cell growth at 10 uM after 48 hrs by SRB assay; conditions: A498, 48 h, read-out: Activity; outline: as §1
SK-OV-3 = assay: Cytotoxicity against human SKOV3 cells assessed as cell growth at 10 uM after 48 hrs by SRB assay; conditions: SK-OV-3, 48 h, read-out: Activity; outline: as §1
[2] = Cytotoxicity against human NCI-ADR-RES cells assessed as cell growth at 10 uM after 48 hrs by SRB assay; conditions: read-out: Activity; outline: as §1
OVCAR-8 = assay: Cytotoxicity against human OVCAR8 cells assessed as cell growth at 10 uM after 48 hrs by SRB assay; conditions: OVCAR-8, 48 h, read-out: Activity; outline: as §1
[3] = Cytotoxicity against human OVCAR4 cells assessed as cell growth at 10 uM after 48 hrs by SRB assay; conditions: OVCAR-4, 48 h, read-out: Activity; outline: as §1
SK-MEL-5 = assay: Cytotoxicity against human SK-MEL-5 cells assessed as cell growth at 10 uM after 48 hrs by SRB assay; conditions: SK-MEL-5, 48 h, read-out: Activity; outline: as §1
MDA-MB-435 = assay: Cytotoxicity against human MDA-MB-435 cells assessed as cell growth at 10 uM after 48 hrs by SRB assay; conditions: MDA-MB-435, 48 h, read-out: Activity; outline: as §1
M14 = assay: Cytotoxicity against human M14 cells assessed as cell growth at 10 uM after 48 hrs by SRB assay; conditions: M14, 48 h, read-out: Activity; outline: as §1
Malme-3M = assay: Cytotoxicity against human MALME-3M cells assessed as cell growth at 10 uM after 48 hrs by SRB assay; conditions: read-out: Activity; outline: as §1
SNB-75 = assay: Cytotoxicity against human SNB75 cells assessed as cell growth at 10 uM after 48 hrs by SRB assay; conditions: SNB-75, 48 h, read-out: Activity; outline: as §1

Compound	growth at 10 µM (SNB-19)	growth at 10 µM (SF-539)	growth at 10 µM (SF-268)	growth at 10 µM (KM12)	growth at 10 µM (HT-29)	growth at 10 µM (HCT-15)	growth at 10 µM (HCC 2998)	growth at 10 µM (NCI-H522)	growth at 10 µM (NCI-H23)	growth at 10 µM (NCI-H226)	growth at 10 µM (HOP-92)	growth at 10 µM (SR)	growth at 10 µM (CCRF-CEM)	growth at 10 µM (T47D)	growth at 10 µM (BT-549)	growth at 10 µM (PC-3)	growth at 10 µM [1]	growth at 10 µM (TK-10)	growth at 10 µM (ACHN)	growth at 10 µM (A498)	further results
CC1=NN(c2cn3c(-c4ccc(C)cc4)csc3n2)C(=O)C1	100%	102%	111%	104%	118%	103%	103%	88.9%	95.5%	89.7%	65.5%	73.3%	94%	80.6%	111%	75.3%	71.6%	135%	96.9%	99.2%	growth at 10 µM (SK-OV-3): 95.5%; growth at 10 µM [2]: 99.3%; growth at 10 µM (OVCAR-8): 102%; growth at 10 µM [3]: 99.9%; growth at 10 µM (SK-MEL-5): 90%; growth at 10 µM (MDA-MB-435): 83.6%; growth at 10 µM (M14): 99.2%; growth at 10 µM (Malme-3M): 107%; growth at 10 µM (SNB-75): 79.1%
CC1=NN(c2cn3c(-c4ccc(Cl)cc4)csc3n2)C(=O)C1	88%	94.7%	96.3%	105%	85.7%	88.7%	100%	84.5%	92%	95.4%	73.6%	73.3%	84.4%	73.7%	101%	79.4%	80.9%	98.8%	89.1%	74.1%	growth at 10 µM (SK-OV-3): 100%; growth at 10 µM [2]: 100%; growth at 10 µM (OVCAR-8): 94.2%; growth at 10 µM [3]: 77.2%; growth at 10 µM (SK-MEL-5): 92.4%; growth at 10 µM (MDA-MB-435): 87.4%; growth at 10 µM (M14): 96.2%; growth at 10 µM (Malme-3M): 102%; growth at 10 µM (SNB-75): 65.3%
CC1=NN(c2cn3c(-c4ccccc4)csc3n2)C(=O)C1	90.8%	89.7%	99.3%	102%	106%	96.7%	97.3%	89.2%	91.6%	101%	66.5%	84.5%	95.9%	89.4%	89.7%	77.6%	59%	125%	91.2%	96.6%	growth at 10 µM (SK-OV-3): 88.9%; growth at 10 µM [2]: 92.5%; growth at 10 µM (OVCAR-8): 105%; growth at 10 µM [3]: 98%; growth at 10 µM (SK-MEL-5): 102%; growth at 10 µM (MDA-MB-435): 92.9%; growth at 10 µM (M14): 100%; growth at 10 µM (Malme-3M): 107%; growth at 10 µM (SNB-75): 59.4%
Cc1ccc(-c2csc3nc(N4NC(=O)CC4=O)cn23)cc1	102%	101%	106%	115%	111%	100%	102%	95.9%	96.9%	94.4%	75.1%	84.4%	95.6%	85.7%	113%	87.3%	74.7%	139%	90.5%	98%	growth at 10 µM (SK-OV-3): 101%; growth at 10 µM [2]: 108%; growth at 10 µM (OVCAR-8): 99.3%; growth at 10 µM [3]: 99.1%; growth at 10 µM (SK-MEL-5): 95.9%; growth at 10 µM (MDA-MB-435): 90%; growth at 10 µM (M14): 105%; growth at 10 µM (Malme-3M): 118%; growth at 10 µM (SNB-75): 73.3%
